Bioassay records deposited in PubChem by several laboratories.
Hits are enriched below; roughly 1.5% of the tested compounds scored in any of these assays.
697 NFkB inh = inhibitors of PMA/ionomycin-induced NF-kB reporter, 697 cells, primary screen, B-cell NF-kB inhibitor project, cell-based, luminescence, uHTS; inhibition, % at 4 µM; 330,000 tested, 0.33% active; AID 435022, 2010; 697 B-cell NF-kB luciferase reporter, 16 h; in the data active = inhibition above about 35%
JMJD2C inh = inhibitors of GASC-1 histone demethylase, primary screen, biochemical, fluorescence, DELFIA europium | Lysine-specific demethylase 4C (Homo sapiens), Q9H3R0 | GST-JMJD2C(1-420) H3K9me3 demethylation | inhibition, % at 2.35 µM | 330,000 tested, 0.069% active | AID 2099, 2009;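 active = more than half of a compound's replicate wells show inhibition beyond 50%, single wells judged on their own value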;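 note: signal counts dimethyl H3K9 product captured on neutravidin plate; 0% = median of DMSO wells and 100% = 0.3 times that DMSO median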
Target sequence (Q9H3R0 1-420 limits assumed): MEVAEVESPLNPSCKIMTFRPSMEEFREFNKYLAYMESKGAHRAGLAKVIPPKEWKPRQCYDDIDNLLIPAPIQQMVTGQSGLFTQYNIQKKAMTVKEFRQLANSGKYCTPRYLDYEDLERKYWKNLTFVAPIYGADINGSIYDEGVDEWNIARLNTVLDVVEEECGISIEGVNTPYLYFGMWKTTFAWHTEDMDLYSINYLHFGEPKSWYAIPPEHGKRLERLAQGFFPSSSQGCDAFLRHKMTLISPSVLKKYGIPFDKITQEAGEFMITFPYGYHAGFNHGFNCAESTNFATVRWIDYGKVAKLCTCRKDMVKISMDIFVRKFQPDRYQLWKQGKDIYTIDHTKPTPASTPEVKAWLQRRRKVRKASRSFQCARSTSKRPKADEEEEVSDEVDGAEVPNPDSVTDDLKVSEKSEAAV
NR2E3 ag-1 = NR2E3 agonists in two-hybrid cells, primary screen, cell-based, luminescence, CHO-S, Gal4-NCOR/VP16-NR2E3 | AID 602229, 2012 | 360,000 tested, 0.35% active | Photoreceptor-specific nuclear receptor (Homo sapiens), Q9Y5X4 | inhibition of corepressor binding, % at 3.98 µM | luciferase;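 active = inhibition above the mean of all tested compounds plus 3 SD, cut at about 70% in these data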;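 note: 0% = DMSO with NR2E3 transfected cells and 100% = cells lacking NR2E3 construct; higher means lower luciferase signal from less NR2E3 corepressor binding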
GalR3 antag = GalR3 antagonists in HEK293 cells, primary screen, cell-based, fluorescence readout; inhibition, % at 3 µM; 360,000 tested, 0.44% active; HEK293 GalR3-CNG cAMP membrane potential fluorescence; galR3 body fused to GalR1 C-terminus; Galanin receptor type 3 (Homo sapiens), O60755; AID 651719, 2012;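 active = inhibition above the screen-wide average plus 3 SD, cut at about 13% in these data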;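 note: forskolin and galanin both at EC90 stimulate the cells; cAMP rise reported by CNG channel membrane potential dye signal; 0% = forskolin plus galanin with DMSO and 100% = forskolin alone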
Target sequence (O60755 1-299 limits assumed): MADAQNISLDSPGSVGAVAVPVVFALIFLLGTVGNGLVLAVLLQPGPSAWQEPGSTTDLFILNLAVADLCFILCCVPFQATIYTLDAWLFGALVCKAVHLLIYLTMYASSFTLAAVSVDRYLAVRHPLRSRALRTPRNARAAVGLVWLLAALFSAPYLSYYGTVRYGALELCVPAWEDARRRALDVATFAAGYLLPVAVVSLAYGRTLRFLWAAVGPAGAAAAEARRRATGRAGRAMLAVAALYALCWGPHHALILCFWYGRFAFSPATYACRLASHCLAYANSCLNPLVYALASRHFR
NR2E3 ag-2 = inhibitors of NR2E3-RetCOR corepressor binding, primary screen, NR2E3 agonist project, biochemical, TR-FRET, GST-NR2E3, biotin-RetCOR; 1536-well; inhibition of corepressor binding, % at 4.78 µM; 320,000 tested, 0.12% active; AID 2300, 2010;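 active = percent inhibition above the cutoff of mean plus 3 SD of all tested compounds, set per screening campaign, cut at about 20% in these data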;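 note: 0% = DMSO wells and 100% = biotin wells as full block of FRET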
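Material: NR2E3–RetCOR corepressor complex / Amount: 1.35 nM GST-NR2E3 / Medium: Tris pH 7.5 / Compound: single nominal compound dose of 4.8 µM / Incubation: 5 h at 4 °C / Technique: TR-FRET, Eu(K)-anti-GST donor, streptavidin-D2 acceptor, ex 340, em 617/671 nm / Read-out basis: percent loss of FRET ratio relative to control wells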
Jurkat NFkB inh = inhibitors of induced NF-kB luciferase reporter, primary screen, TCR NF-kB activation inhibitor project, cell-based, luminescence, uHTS; Jurkat, PMA/ionomycin-induced NF-kB luciferase reporter; 330,000 tested, 0.53% active; AID 435003, 2010; inhibition, % at 4 µM; in the data active = inhibition above about 50%
Jurkat NFkB conf = PMA/ionomycin-induced NF-kB reporter inhibitors, Jurkat retest, confirmation, T-cell NF-kB inhibitor project, cell-based, luminescence, single concentration; 2,700 tested, 27% active; shares compounds with Jurkat NFkB inh; AID 435020, 2010; Jurkat NF-kB luciferase, 16 h; inhibition, % at 4 µM;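 active = inhibition reaching about 45% at 4 µM in either replicate, limit read from the data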;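 note: plate controls were PMA/ionomycin stimulated DMSO wells for no effect and unstimulated DMSO wells for full effect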
Starred values were filed as active, the others as inactive; ? = inconclusive; · = no result given.

SMILES	697 NFkB inh	JMJD2C inh	NR2E3 ag-1	GalR3 antag	NR2E3 ag-2	Jurkat NFkB inh	Jurkat NFkB conf
CCOC(=O)c1[nH]c2c(c1C)C(=O)CC(c1ccco1)C2 (stereo not drawn)	-42.2	-0.9	25.3	5.1	-0.5	75.3*	55.3*
COc1cccc(NC(=O)c2ccc3c(c2)CCCC3)c1	-20.9	-1.4	-22.7	4.4	-1.0	-153.5	-118.3
COc1ccc(C2SCC(=O)N2CCc2ccc(OC)c(OC)c2)cc1 (stereo not drawn)	-28.0	-16.0	-3.9	-8.2	1.7	65.2*	38.6
CCOc1ccc(C(=O)COC(=O)c2cc([N+](=O)[O-])ccc2N2CCOCC2)cc1	-22.8	-3.5	-33.6	-3.6	-4.1	52.5*	6.7
CCOc1ccc(S(=O)(=O)N2CCN=C2c2ccccc2)cc1	-65.1	-10.7	-7.2	-2.8	0.8	54.2*	12.3
Cc1ccc(C(=O)Nc2ccc3c4c(cccc24)CC3)cc1[N+](=O)[O-]	-22.0	4.6	-34.3	-1.3	2.2	85.0*	13.4
Cn1c2ccccc2c(=O)c2c(=O)n(Cc3ccco3)c(-c3ccc(C(C)(C)C)cc3)nc21	14.8	3.7	·	·	3.9	9.9	·
O=C(N/N=C/c1c(O)ccc2ccccc12)c1ccc(Br)o1	-2.4	-0.3	-80.6	-2.9	3.1	51.9*	62.5*
O=C(Sc1cccc2cccnc12)c1ccc(F)cc1	-151.4	·	·	-4.5	·	100.9*	59.7*
CC(=O)N1Cc2cc(C(=O)NCC(F)(F)F)nc(-c3cccc(-c4cc5ccccc5o4)c3)c2[C@H]1CCO	·	·	-10.9	-4.5	·	·	·
Cc1ccc(-n2ncc3c(N4CCN(c5ccccc5)CC4)ncnc32)c(C)c1	-39.3	0.3	-15.4	-3.2	-1.2	59.5*	38.6
Cc1cc(C)cc(CC(=O)N2CCC2(C)C(=O)NS(=O)(=O)c2cccc(F)c2)c1 (stereo not drawn)	·	·	-13.4	-6.0	·	·	·
COc1cccc(N=Nc2ccc3cccnc3c2O)c1	-123.6	-31.3	-0.6	-11.2	-1.9	94.9*	19.5
Cc1ccc(C(=O)NC2c3ccccc3-c3ccccc32)cc1	-24.3	4.6	-5.2	-4.6	-1.5	60.3*	2.1
CC(=O)c1sc(NC(=O)c2ccc(C(C)(C)C)cc2)nc1C	-230.6	-4.4	-84.5	-5.0	-7.1	-172.2	-85.8
CSc1c(N(C)C)c(=O)c1=S	·	·	·	-7.7	·	·	·
Cc1ccc(C)c(NC(=O)COC(=O)c2cc3ccccc3oc2=O)c1	-1.2	-8.6	-3.3	-6.2	3.5	-8.1	·
COc1cccc2cc(-c3csc(NC(=O)CCC(=O)NCCCN4CCC(C)CC4)n3)c(=O)oc12	-237.4	0.0	-139.2	-4.4	-2.3	-157.9	-103.8
Cc1c(NC(=O)C(C)Oc2cccc(F)c2)c(=O)n(-c2ccccc2)n1C (stereo not drawn)	-7.9	1.8	18.6	0.8	·	-4.7	·
Cc1noc(C)c1COc1cccc(C(=O)OCC(=O)N2CC(=O)Nc3ccccc32)c1	6.0	14.1	-48.1	-1.8	3.5	57.6*	48.4
COc1ccc(C2c3ccc4ccccc4c3Oc3ncn(CCCN(C)C)c(=N)c32)cc1 (stereo not drawn)	8.9	-17.9	10.3	-13.5	-1.1	52.2*	22.4
COc1cc(/C=C2\SC(N3CCC(C)CC3)=NC2=O)ccc1O	34.3	-5.9	-25.8	1.5	-0.8	60.5*	18.9
COc1ccc(CNC(=O)c2sc(=O)n(Cc3ccc(C)cc3)c2C)cc1OC	·	·	22.9	-3.7	·	·	·
Cc1cc(S(=O)(=O)N2CCN=C2c2ccccc2)ccc1F	-26.2	-2.7	5.5	-7.8	8.8	7.8	·
COc1ccccc1N1CCN(c2ccnc3cc(Cl)ccc23)CC1	-41.3	-1.1	-55.7	-6.9	1.0	67.7*	25.4
SMILES	697 NFkB inh	JMJD2C inh	NR2E3 ag-1	GalR3 antag	NR2E3 ag-2	Jurkat NFkB inh	Jurkat NFkB conf
CC(Oc1ccc(Cl)cc1)C(=O)/C=C/N(C)C (stereo not drawn)	29.8	3.1	6.3	-4.7	3.3	8.4	·
O=C(/C=C/c1cccc([N+](=O)[O-])c1)n1cnc2ccccc21	-43.3	7.7	-4.4	-5.5	·	71.3*	40.2
COc1cc2c(c(OC)c1OC)-c1ccc(OC)c(=O)cc1[C@@H](N(C)CC#CCO)CC2	-243.9	-7.5	16.1	-5.3	-0.5	62.7*	61.7*
Cc1c(C(=O)OCCOC(C)C)[nH]c2c1C(=O)CC(c1ccco1)C2 (stereo not drawn)	-18.3	-33.6	9.2	·	5.2	60.2*	35.8
O=C(c1cc(-c2ccccc2Cl)nc2ccccc12)N1CCN(c2ccccc2O)CC1	23.8	84.1	-12.9	2.8	-1.4	12.0	·
CCOC(=O)c1cc(CC)sc1NC(=O)c1cccc(N2C(=O)CCC2=O)c1	-67.8	-91.7	10.2	-3.1	-2.0	56.9*	8.3
COc1ccc(NC(=O)C(=O)NCC2CCCN2S(=O)(=O)c2cccs2)cc1 (stereo not drawn)	-4.1	21.5	-41.7	-0.9	-1.2	64.9*	53.9*
CCCCOc1ccc(C2=CSC3=NCCN23)cc1[N+](=O)[O-]	-16.9	-34.4	-38.1	-6.8	1.6	-19.9	·
COc1ccc(S(=O)(=O)Nc2ccc3c(c2)C(=O)N([C@H](C)CO)C[C@H](C)[C@@H](CN(C)S(C)(=O)=O)O3)cc1	9.0	12.5	-16.9	-2.2	·	-7.0	·
CC(=O)c1ccc(NC(=O)c2noc3c2CCCCC3)cc1	-120.6	-8.4	-134.1	-3.0	-3.3	-164.7	-96.4
COc1ccc(C#Cc2c(-c3ccsc3)oc3ccc(N4CCOCC4)cc23)cc1	-0.1	8.2	-22.3	-10.6	0.7	-29.8	·
COc1cccc(/C=N/Nc2ncnc3c2ncn3Cc2ccccc2)c1O	-34.1	-6.3	16.1	-2.4	-1.4	63.5*	67.3*
O=C(NCCCN1CCCC1=O)c1ccc(S(=O)(=O)Nc2cccc(C(F)(F)F)c2)cc1	-17.6	?	13.1	0.0	-1.5	9.7	·
Nc1cccc2c1C(=O)N(CCOc1ccc(F)cc1)C2=O	-192.5	20.0	-158.4	-3.7	2.4	-128.2	·
Cc1ccc(C(NC(=O)Nc2ccccn2)C(Cl)(Cl)Cl)cc1F (stereo not drawn)	-35.7	6.8	-3.6	-6.9	1.0	-1.1	·
